Measurements taken from ChEMBL document CHEMBL1153963, “Phenanthrene-based tylophorine-1 (PBT-1) inhibits lung cancer cell growth through the Akt and NF-kappaB pathways” (J Med Chem, 2009).
Activity calls are given as the source filed them. The rule behind the calls is not given here.

Tests used:
[1] = tested on: CL1-0; test: Decrease in IkappaB protein level in TNF-alpha-stimulated human CL1-0 cells by Western blot; format: functional, cell-based
Method in brief: (§1)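 CL1-0 cells serum-starved overnight, pretreated with various drug concentrations, then stimulated with TNF-α for 4 h. Lysates (50 µg) resolved by 10% SDS-PAGE, blotted, probed with specific antibodies in TBS pH 7.5/0.05% Tween 20/5% milk, HRP secondaries, chemiluminescent film detection; a representative blot shown.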

[2] = target: T1, Inhibitor of nuclear factor kappa-B kinase subunit alpha (Homo sapiens) (UniProt O15111); test: Increase in IKKalpha activity in TNF-alpha-stimulated human CL1-0 cells by Western blot; format: cell-based
T1 sequence (whole entry): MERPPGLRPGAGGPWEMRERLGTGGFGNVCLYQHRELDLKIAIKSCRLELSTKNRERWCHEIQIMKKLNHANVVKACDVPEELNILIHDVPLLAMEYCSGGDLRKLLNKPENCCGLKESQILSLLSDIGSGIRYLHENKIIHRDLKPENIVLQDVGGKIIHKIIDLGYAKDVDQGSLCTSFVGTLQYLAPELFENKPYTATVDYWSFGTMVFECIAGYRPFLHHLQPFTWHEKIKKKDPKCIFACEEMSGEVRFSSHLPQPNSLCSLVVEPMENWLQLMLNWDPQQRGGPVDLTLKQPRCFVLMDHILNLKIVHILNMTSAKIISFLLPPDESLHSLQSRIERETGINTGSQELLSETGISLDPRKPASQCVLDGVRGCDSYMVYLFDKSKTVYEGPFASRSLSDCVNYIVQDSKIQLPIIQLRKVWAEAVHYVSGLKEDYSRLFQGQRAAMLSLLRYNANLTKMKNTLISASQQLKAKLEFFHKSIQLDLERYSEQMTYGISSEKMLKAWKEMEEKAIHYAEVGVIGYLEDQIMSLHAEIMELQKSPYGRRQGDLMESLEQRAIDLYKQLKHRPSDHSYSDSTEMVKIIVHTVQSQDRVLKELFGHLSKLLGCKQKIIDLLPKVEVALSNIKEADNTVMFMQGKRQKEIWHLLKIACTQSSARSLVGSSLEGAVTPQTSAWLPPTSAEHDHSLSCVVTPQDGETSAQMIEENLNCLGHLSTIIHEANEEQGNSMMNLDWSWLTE
Method in brief: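 CL1-0 (and A549) cells serum-starved overnight, pretreated at various concentrations, then TNF-α stimulated for 4 h; extracts immunoblotted for p-Akt, Akt, IKKα, p-IKKα/β; representative blot shown.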

[3] = tested on: CL1-0; test: Cytotoxicity against human CL1-0 cells assessed as disruption of cell morphology after 48 hrs; format: functional, cell-based
[4] = tested on: CL1-0; test: Suppression of colony formation of human CL1-0 cells assessed as reduction of cell colonies after 10 to 14 days; format: functional, cell-based
[5] = tested on: CL1-0; test: Growth inhibition of human CL1-0 cells at >0.25 ug/mL; format: functional, cell-based
[6] = Cell cycle arrest in human CL1-0 cells assessed as accumulation at G0/G1 phase after 2 hrs by flow cytometry; format: functional, cell-based
Method in brief: (§2)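 CL1-0 cells seeded at 2×10^5 per 60 mm dish, incubated 24 h, then exposed to various drug concentrations for 2, 6, 12, 16 or 24 h. Harvested cells fixed in cold 70% ethanol at 4 °C for 16 h, treated with RNase A (20 µg/mL, 37 °C, 30 min), stained with propidium iodide (50 µg/mL, 4 °C, 30 min), analysed at once by flow cytometry for phase distribution.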

[7] = Cell cycle arrest in human CL1-0 cells assessed as accumulation at G0/G1 phase after 12 hrs by flow cytometry; format: functional, cell-based; method in brief: as §2
[8] = Cell cycle arrest in human CL1-0 cells assessed as accumulation at G0/G1 phase after 24 hrs by flow cytometry; format: functional, cell-based; method in brief: as §2
[9] = Cell cycle arrest in human CL1-0 cells assessed as accumulation at G2/M phase after 2 hrs by flow cytometry; format: functional, cell-based; method in brief: as §2
[10] = tested on: CL1-0; test: Induction of cyclin B1 protein accumulation in human CL1-0 cells at 0.5 ug/mL after 24 hrs by Western blot; format: functional, cell-based
Method in brief: (§3)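 CL1-0 cells exposed to rising concentrations for 24 h, or to 0.5 µg/mL over a time course; 50 µg lysate resolved by 10% SDS-PAGE, blotted, probed with cyclin/CDK-inhibitor antibodies in TBS-Tween/5% milk, HRP secondary, chemiluminescent film detection.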

[11] = tested on: CL1-0; test: Effect on p27 protein expression in human CL1-0 cells at 0.5 ug/mL after 24 hrs by Western blot; format: functional, cell-based; method in brief: as §3
[12] = tested on: CL1-0; test: Induction of apoptosis in human CL1-0 cells assessed as PARP1 cleavage by Western blot; format: functional, cell-based
[13] = target: RAC-alpha serine/threonine-protein kinase (Homo sapiens) (UniProt P31749); test: Inhibition of AKT phosphorylation in human CL1-0 cells by Western blot; format: cell-based
Sequence of RAC-alpha serine/threonine-protein kinase (Homo sapiens) (P31749 whole entry): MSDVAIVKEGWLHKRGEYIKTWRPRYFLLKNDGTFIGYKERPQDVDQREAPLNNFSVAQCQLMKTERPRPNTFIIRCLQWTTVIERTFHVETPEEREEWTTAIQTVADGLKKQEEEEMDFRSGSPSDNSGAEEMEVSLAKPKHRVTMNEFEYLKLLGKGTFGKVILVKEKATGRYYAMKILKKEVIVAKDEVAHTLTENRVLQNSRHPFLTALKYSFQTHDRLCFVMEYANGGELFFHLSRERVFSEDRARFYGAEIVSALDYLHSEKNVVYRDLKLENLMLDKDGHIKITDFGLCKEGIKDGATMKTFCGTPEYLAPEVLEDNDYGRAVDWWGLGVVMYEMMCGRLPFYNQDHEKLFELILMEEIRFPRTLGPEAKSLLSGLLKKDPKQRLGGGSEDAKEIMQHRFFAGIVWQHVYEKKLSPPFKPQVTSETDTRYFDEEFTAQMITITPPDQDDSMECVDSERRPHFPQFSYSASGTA
Method in brief: (§4)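 Western blot of CL1-0 cells after 24 h at increasing concentrations; probed for p-Akt, Akt and IκB; 50 µg lysate on 10% SDS-PAGE, HRP secondary, chemiluminescence on film.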

[14] = tested on: CL1-0; test: Increase in IkappaB protein level in human CL1-0 cells by Western blot; format: functional, cell-based; method in brief: as §4
[15] = tested on: CL1-0; test: Decrease in RelA protein level in TNF-alpha-stimulated human CL1-0 cells by Western blot; format: functional, cell-based; method in brief: as §1

With `COc1ccc2c(CN3CCC(CO)CC3)cc3cc4c(cc3c2c1)OCO4` the Activity [1] was “Active”, the Activity [2] was “Active” and the Activity [3] was “Active”. The Activity [4] was “Dose-dependent effect”, the Activity [5] was “Active” and the Activity [6] was 53.7%. The Activity [7] was 41.7%, the Activity [8] was 16.6% and the Activity [9] was 25.4%. The Activity [10] was “Active”, the Activity [11] was “inactive” and the Activity [12] was “Active”. The Activity [13] was “Dose-dependent effect”, the Activity [14] was “Dose-dependent effect” and the Activity [15] was “Active”.
